Assay outcomes as filed in PubChem.
CHT inh: inhibitors of human choline transporter CHT | High affinity choline transporter 1 (Homo sapiens), Q9GZV3 | CHT-expressing cells, membrane potential dye, choline response; active compounds read low | B-score at 10 µM | 310,000 compounds, 0.86% hits | AID 488975, 2010;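 active = B-score over 3 SD under the library average, and starting fluorescence ratio not unusually high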;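 also: choline stimulus applied at its EC90 after an EC20 pre-addition; B-score computed on integrated fluorescence ratio after choline addition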
Target sequence (Q9GZV3 whole entry, looked up): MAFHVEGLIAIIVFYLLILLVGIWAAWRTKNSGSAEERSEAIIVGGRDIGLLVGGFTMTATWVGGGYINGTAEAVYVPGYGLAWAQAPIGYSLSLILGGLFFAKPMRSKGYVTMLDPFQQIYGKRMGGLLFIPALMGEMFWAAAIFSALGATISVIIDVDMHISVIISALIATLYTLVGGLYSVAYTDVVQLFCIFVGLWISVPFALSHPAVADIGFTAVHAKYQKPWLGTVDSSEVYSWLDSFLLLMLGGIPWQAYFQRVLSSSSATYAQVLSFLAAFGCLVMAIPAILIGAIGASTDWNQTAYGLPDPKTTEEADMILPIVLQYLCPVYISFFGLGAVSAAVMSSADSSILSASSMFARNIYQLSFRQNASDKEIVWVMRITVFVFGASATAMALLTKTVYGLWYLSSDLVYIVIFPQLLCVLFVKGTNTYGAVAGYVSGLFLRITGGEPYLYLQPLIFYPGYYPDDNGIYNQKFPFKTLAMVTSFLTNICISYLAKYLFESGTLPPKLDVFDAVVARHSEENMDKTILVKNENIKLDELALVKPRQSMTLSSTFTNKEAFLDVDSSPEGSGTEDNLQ
procasp3 activ: activators of human procaspase-3 D3A mutant, primary screen, biochemical, absorbance, PC-3 D3A mutant, single concentration; recombinant procaspase-3 D3A, Ac-DEVD-pNA absorbance 405 nm; Caspase-3 (Homo sapiens), P42574; activation, % at 8.5 µM; 330,000 compounds, 0.11% hits;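 active = activation above the mean of all tested compounds plus 3 SD, cut at about 21% in these data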;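 also: 0% = DMSO alone and 100% = DMSO wells spiked with extra 5 µM PC-3 D3A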
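Compound: 8.5 µM single point, 0.8% DMSO / Material: Autoprocessing-dead procaspase-3 D3A mutant enzyme / Timing: 1 h preincubation plus 2 h reaction at 25 °C / Medium: Zinc-free HEPES/NaCl buffer with 0.01% Triton X-100 at pH 7.4 / Technique: 405 nm absorbance of p-nitroaniline, reads at 0 and 120 min / Repeats: one well per compound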
CHT PAM: CHT positive allosteric modulators, primary screen, cell-based, membrane potential dye, choline EC20 | High affinity choline transporter 1 (Homo sapiens), Q9GZV3 | CHT-expressing cells; active compounds read high; LV-AA mutant CHT in HEK293 cells | B-score at 10 µM | 310,000 compounds, 0.49% hits | AID 488977, 2010;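 active = initial fluorescence not abnormally high and integrated response B-score, plate-corrected, over 3 SD above library mean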
proCasp7 act: procaspase-7 activators, primary screen, counter-screen for procaspase-3 activator project, biochemical, absorbance, HTS, human; Caspase-7 (Homo sapiens), P55210; recombinant procaspase-7, Ac-DEVD-pNA absorbance 405 nm; D23A/D198A/D206A triple mutant, cannot self-cleave; scale: DMSO 0, 5 µM enzyme 100; activation, % at 8.5 µM; 330,000 compounds, 0.093% hits; AID 463210, 2010;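 active = percent activation above the screen-wide mean plus 3 SD, cut at about 25% in these data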
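Assay system – Uncleavable procaspase-7 mutant enzyme · Quantity – 2 µM procaspase-7 mutant as dispensed · Times – 1 h preincubation, 2 h reaction · Dosing – single nominal 8.5 µM compound dose, 0.8% DMSO final · Buffer or medium – Zinc-free 50 mM HEPES buffer, pH 7.4, with NaCl and Triton X-100 · Detection – Epi-absorbance of released pNA at 405 nm, two timepoints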
CHT act confirm: CHT activators, confirmation, cell-based, membrane potential dye, duplicate | shares compounds with CHT PAM | CHT-expressing cells, membrane potential dye fluorescence (FDSS); % of choline EC20–EC90 response window; HEK293 expressing CHT LV-AA mutant; choline added at its EC20 | activation, % at 10 µM | 2,500 compounds, 91% hits | AID 504833, 2011;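 active = primary screen active, with duplicate mean activation above negative control mean plus 3 SD, cut at about 11% in these data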
HEK293 MP dye: membrane potential response in parental HEK293 cells, counter-screen for CHT activator project, cell-based, membrane potential dye. shares compounds with CHT PAM. membrane potential dye fluorescence (FDSS); measured after EC20 choline addition. ratio readout change at 10 µM, hits read low. 2,500 compounds, 62% hits. AID 623908, 2012;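 active = duplicate-averaged ratio beyond 3 SD from buffer wells, up or down, though filed actives are nearly all decreases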
* = called active by the depositor; i = inactive; . = no result given. The list is not random: actives were taken first. Their share in the collection is about 1.3%.

SMILES	CHT inh	procasp3 activ	CHT PAM	proCasp7 act	CHT act confirm	HEK293 MP dye
COc1ccc(-c2nc3cnccn3c2Nc2ccc3c(c2)OCO3)cc1	i	4	6.4*	0	48*	-29*
Cc1cc(N2CCOCC2)c2c(N)c(Br)cc(C)c2n1	i	0	9.8*	9	45*	-66*
N#CCC(=O)Nc1ccc(C(=O)NNC(=O)c2ccccc2-n2cccc2)cc1	.	1	.	-7	.	.
COc1ccc2c(c1)C(C)=CC(C)(C)N2S(=O)(=O)c1ccc(C)cc1	i	-3	7.9*	10	41*	i
COc1cccc(C(=O)NCC2CCCN(C(=O)c3ccc(C=O)cc3)C2)c1OC (stereo not given)	i	-3	i	5	.	.
Clc1nc(CN2CCOCC2)nc2sc3c(c12)CCC3	i	-4	i	-1	.	.
CCc1ccc(C(=O)NNC(=O)c2ccc(OCC(=O)N3CCOCC3)c(OC)c2)cc1	.	14	.	-4	.	.
O=C(NC(=S)NC1CCS(=O)(=O)C1)c1ccccc1 (stereo not given)	i	4	i	0	.	.
COc1ccc(C(=O)Nc2nc(C)cc(C)n2)cc1[N+](=O)[O-]	i	-1	i	5	19*	-39*
O=C(OCC(=O)N1CCCCC1)c1ccc2c(c1)C(=O)N(Cc1ccco1)C2=O	.	0	.	3	.	.
CCc1nc(SCC(=O)N2CCOCC2)c2c(=O)n(C)c(=O)n(C)c2n1	i	3	i	1	.	.
O=C(Nc1ccccc1C(=O)NCCN1CCOCC1)c1cccc([N+](=O)[O-])c1	i	1	i	1	58*	-57*
CN1CCN(Cc2cc(=O)oc3cc4c(cc23)CCC4)CC1	i	8	i	11	22*	-49*
Cc1cccn2c(=O)c3cc(C(=O)NC4CCCC4)c(=N)n(C4CCCC4)c3nc12	i	-7	i	-5	34*	-39*
Cc1cc(C)c2cc3c(N)c(C(=O)N4CCc5ccccc5C4)sc3nc2c1	i	8	6.4*	-9	-7	i
COc1ccccc1-n1c(-c2ccc(F)cc2)coc1=O	i	-11	i	16	.	.
COc1ccc(N2CCN(c3cc(C)c4ccc(C)cc4n3)CC2)cc1	i	-11	i	-8	.	.
Cn1c(N/N=C/c2c[nH]c3ccccc23)nc2ccccc21	i	-6	i	4	33*	-59*
CCCC[C@H]1COCCS(=O)(=O)N1Cc1cccc([N+](=O)[O-])c1	i	-8	6.5*	-1	13*	i
COc1ccccc1NC(=O)COc1ccc(/C=N/NC(=O)CSCc2ccc(Cl)cc2)cc1	i	0	i	2	.	.
CCOC(=O)C1(Cc2ccccc2C)CCCN(C(=O)c2ccccn2)C1 (stereo not given)	i	2	i	5	.	.
CCCCOC(=O)N1CCOCCOCCOCC1	i	10	i	0	17*	i
c1ccc2c(N3CCCCC3)nc(N3CCCCC3)nc2c1	i	4	i	16	.	.
CC(C)(C)OC(=O)N[C@H](C(=O)OC(C)(C)C)c1ccccc1	.	-5	.	5	.	.
Cc1nnc(NCCc2ccccc2)n(N)c1=O	i	5	i	-9	.	.
SMILES	CHT inh	procasp3 activ	CHT PAM	proCasp7 act	CHT act confirm	HEK293 MP dye
COc1ccc(/C=C/C(=O)Nc2cccc(S(=O)(=O)NC3=NCCCCC3)c2)c(OC)c1	.	6	.	1	.	.
CC[C@H](C)Cc1cn([C@@H](CCCN=C(NC(=O)OC(C)(C)C)NC(=O)OC(C)(C)C)C(=O)NCCCCCCCCCCC(=O)N2CCN(C(=O)OC(C)(C)C)CC2)nn1	i	9	i	1	.	.
Cn1c(-c2ccccn2)[n+](C)c2ccccc21	i	-5	i	6	44*	-37*
Cc1cccn2c(=O)c3cc(C(=O)NCCc4ccccc4)c(=N)n(Cc4ccco4)c3nc12	i	-15	i	-17	.	.
Cc1cc2cc(CN(Cc3ccc4c(c3)OCO4)C(=O)c3cnccn3)c3nnnn3c2cc1C	i	-7	i	4	.	.
O=C1[C@H]2[C@@H](c3ccc(Cl)cc3)N3C(=O)N(c4cccc(Cl)c4)C(=O)[C@@]3(Cc3ccccc3)[C@H]2C(=O)N1C1CCCCC1	i	16	i	6	.	.
CCOc1ccc(-c2cnc3n2CCC3)cc1	i	-11	i	13	50*	-39*
CC(C)CC(COCc1ccc([N+](=O)[O-])cc1)N1CCN(C(=O)c2ccc(C(F)(F)F)cc2)CCC1=O (stereo not given)	i	8	i	-7	29*	i
c1cncc(-c2nc(NCCCN3CCOCC3)c3c4c(sc3n2)CCC4)c1	i	-1	6.9*	0	24*	-47*
Cc1cc(C[n+]2ccccc2)c2nsnc2c1	i	1	10*	10	45*	-72*
CCCCN(CC)CCNC(=O)CN(C)S(=O)(=O)c1ccc2c(c1)c(=O)n(C)c(=O)n2C	i	0	i	-1	32*	-34*
CC1CCC(=O)N(CCOc2ccccc2)CC1 (stereo not given)	i	4	i	3	.	.
O=C(OCCN1C(=O)c2ccccc2C1=O)c1cccs1	i	1	i	-1	.	.
CCN(CC)CCCNc1nc(CN2CCOCC2)nc2sc3c(c12)CCC3	i	3	7.7*	8	59*	-57*
CC(=N)c1c(O)c2ccccc2oc1=O	i	7	i	6	.	.
Nc1c(C(=O)CSc2nnc(-c3ccccc3)o2)c(=O)[nH]c(=O)n1C1CC1	.	1	.	2	.	.
CN1CCCC(n2nc(Cc3ccc(Cl)cc3)c3ccccc3c2=O)CC1 (stereo not given)	i	-1	i	-5	44*	-30*
CCOC(=O)c1cc2c(=O)n3ccccc3nc2n(Cc2ccco2)c1=NC(=O)c1ccc(OC)cc1OC	i	-10	i	-5	21*	-26*
